Laboratory results reported in ChEMBL document CHEMBL1136992, “Further studies at neuropeptide s position 5: discovery of novel neuropeptide S receptor antagonists” (J Med Chem, 2009).
The source made the active and inactive calls. The calls are words filed in the database; no cut-off is given here. Square brackets hold non-standard residues; d marks the D form. Peptide text beside a SMILES is read from it.

What was measured:
[1] = biological target: T1, Neuropeptide S receptor (Homo sapiens) (UniProt Q6W5P4); conditions: HEK293
T1 sequence (whole entry): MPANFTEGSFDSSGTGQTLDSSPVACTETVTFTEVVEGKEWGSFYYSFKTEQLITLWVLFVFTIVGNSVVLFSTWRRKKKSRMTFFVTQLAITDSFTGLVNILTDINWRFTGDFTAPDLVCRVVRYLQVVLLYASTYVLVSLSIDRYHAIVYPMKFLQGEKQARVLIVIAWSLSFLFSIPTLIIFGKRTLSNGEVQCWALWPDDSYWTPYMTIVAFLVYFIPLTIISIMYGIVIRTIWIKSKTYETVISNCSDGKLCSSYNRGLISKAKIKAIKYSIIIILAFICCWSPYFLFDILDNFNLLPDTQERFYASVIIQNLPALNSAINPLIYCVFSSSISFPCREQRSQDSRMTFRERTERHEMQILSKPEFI

[2] = biological target: T2, Neuropeptide S receptor (Mus musculus) (UniProt Q8BZP8); assay: Agonist activity at mouse NPSR expressed in HEK293 cells up to 10 uM by calcium mobilization assay; type: functional, cell-based
T2 sequence (whole entry): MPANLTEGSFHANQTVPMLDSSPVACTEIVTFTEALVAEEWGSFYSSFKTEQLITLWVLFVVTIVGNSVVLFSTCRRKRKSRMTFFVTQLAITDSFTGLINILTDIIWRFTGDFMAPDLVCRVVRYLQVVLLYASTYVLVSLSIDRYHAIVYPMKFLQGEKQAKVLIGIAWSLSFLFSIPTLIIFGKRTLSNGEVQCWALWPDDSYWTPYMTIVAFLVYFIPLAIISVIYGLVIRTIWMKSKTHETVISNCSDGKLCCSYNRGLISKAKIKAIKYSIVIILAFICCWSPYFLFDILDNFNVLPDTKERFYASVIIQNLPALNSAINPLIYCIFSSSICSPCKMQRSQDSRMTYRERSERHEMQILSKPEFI
Method in brief: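 HEK293 cells stably expressing mouse NPSR; intracellular calcium mobilization measured after peptide addition, concentration-response curves giving pEC50 and Emax as % over basal. Mean of at least four separate experiments performed in duplicate.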

[3] = biological target: T2, Neuropeptide S receptor (Mus musculus); assay: Antagonist activity at mouse NPSR expressed in HEK293 cells assessed as inhibition of NPS-induced response; type: functional, cell-based
Method in brief: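 HEK293 cells stably expressing mouse NPSR, calcium mobilization. Inhibition response curves to test peptides against 30 nM NPS, run at 37 °C with three up-and-down mixing cycles right after antagonist injection to aid diffusion. Mean of at least four separate experiments performed in duplicate.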

SMILES	pKb [1]	Emax [2]	pKb [3]
O=C(NCc1ccc(F)cc1)N1CCN2C(=O)OC(c3ccccc3)(c3ccccc3)C2C1 (stereo not drawn)	7.5		
CSCC[C@H](NC(=O)CNC(=O)[C@@H](NC(=O)CNC(=O)[C@@H](NC(=O)[C@H](NC(=O)[C@H](CC(N)=O)NC(=O)[C@H](CCCNC(=N)N)NC(=O)[C@H](Cc1ccccc1)NC(=O)[C@@H](N)CO)C(C)C)C(C)C)[C@@H](C)O)C(=O)N[C@@H](CCCCN)C(=O)N[C@@H](CCCCN)C(=O)N[C@H](C(=O)N[C@@H](CO)C(=O)N[C@@H](Cc1ccccc1)C(=O)N[C@@H](CCC(N)=O)C(=O)N[C@@H](CCCNC(=N)N)C(=O)N[C@@H](C)C(=O)N[C@@H](CCCCN)C(=O)N[C@@H](CO)C(=O)O)[C@@H](C)O (H-SFRN[dV]VGTGMKKTSFQRAKS-OH)		inactive	6.54
